This note sets out measurements from PubChem BioAssay.

What is called inhibition is the drop in the measured response relative to a control, in per cent. What is called viability is a read-out of living cells in per cent, often relative to untreated cells.

Experiment [1] addresses Pantothenate synthetase (Mycobacterium tuberculosis (strain ATCC 25618 / H37Rv)) (UniProt P9WIL5). In words: Recombinant Mtb pantothenate synthetase (PanC) inhibitors, coupled enzyme, confirmatory (AID 375; call rule not given here;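 also: 0% = full reaction with vehicle and 100% = no enzyme background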). Particulars: coupled enzyme assay; at 10 µM, stronger effect = higher value.
Experiment [2] can be described thus: reducers of endogenous Her2 protein level, primary screen, SKBR3 breast tumor cells, AlphaScreen, ATP viability (AID 461;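 active = Her2 level under about 52% in both replicate screens, with viability over 70% of control, limit read from the data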;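 as to Her2 level: lower value means less Her2 protein in the cells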;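 as to viability: percent of carrier control wells set as 100% viability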). To be noted: 18-24 h, measured here: SKBR3 viability, ATP luminescence, at 10 µM. On the technique in general: Bead proximity is the source of the signal in Alpha formats.
The target of experiment [3] is Receptor tyrosine-protein kinase erbB-2 (Homo sapiens) (UniProt P04626). The description is as above. Particulars: 18-24 h, at 10 µM, stronger effect = lower value.
The nature of experiment [4]: SK-BR-3 cell growth inhibitors, pilot screen, 24 h, human (AID 572;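 active = viability at or below 10% of carrier control in both of two separate runs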;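 also: compound exposure lasted between 18 and 24 h rather than exactly 24 h; 100% = carrier-treated control wells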). Particulars: SK-BR-3 viability, CellTiter-Glo luminescence, at 10 µM, stronger effect = lower value. In general terms: ATP-based viability assays read luminescence as a measure of living cells.
Experiment [5] can be described thus: HUVEC growth inhibition – cell-based, human, primary screen (AID 575;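 active = viability at or below 30% in both replicate assays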;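 also: 100% = median of untreated cell wells with 0.1% DMSO on each plate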). To be noted: HUVEC proliferation, CellTiter-Glo luminescence, 72 h; at 10 µM; stronger effect = lower value. The method in brief:
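Test system: primary human umbilical vein endothelial cells; medium: endothelial basal medium with 2% FBS plus growth supplements; dosing: 10 µM compound only; times: 72 h treatment at 37 °C; signal: CTG luminescence; read-out: % viability relative to median vehicle-well signal on each plate; control set: vehicle and MePR control wells; plate: 384-well, collagen-coated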

Experiment [6] is described as follows: growth inhibitors of H69AR lung tumor, primary screen, human, duplicate replicates (AID 580;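 active = viability at or under a set limit in both replicates, limit being median viability minus 3 SD, cut at about 48% in these data, passing the limit was not always enough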;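 also: 100% = mean luminescence of untreated wells and 0% = no signal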). Particulars: H69AR lung tumor cells viability, ATP luminescence, 72 h; at 10 µM; stronger effect = lower value.
The nature of experiment [7]: reversal of MRP1-mediated doxorubicin resistance, pilot screen, H69AR cells, doxorubicin co-treatment (AID 601). To be noted: CellTiter-Glo, 72 h, at 10 µM; for differential viability (reversal): stronger effect = higher value.
The nature of experiment [8]: 384-well plate pilot, post-Golgi transport modulator project, inhibition of yeast transport mutant growth (AID 636; in the data active = inhibition above about 31%). To be noted: absorbance 615 nm, about 18 h, stronger effect = higher value.
A short description of experiment [9]: growth suppression of yeast trafficking mutant, preliminary HTS, modulators of trafficking downstream of Golgi apparatus project, 1536-format plate, OD 615 nm (AID 637; in the data active = inhibition above about 30%). Particulars: yeast transport mutant growth, absorbance 615 nm, 18 h; stronger effect = higher value.
The mark [10] stands for this setting: H69AR cells + 2 uM doxorubicin, measured here: viability with 2 uM doxorubicin, stronger effect = lower value.
The mark [11] stands for this setting: H69AR cells, compound alone cytotoxicity.

The source made the active and inactive calls.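 The calls were made as follows, unless noted: active = viability loss from added drug above about 55%, and viability with drug at most 40%, in both replicates (limit read from the data, passing the limit was not always enough); inconclusive = both conditions met in only one replicate; inactive = neither replicate meets both conditions.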

Pantothenate synthetase (Mycobacterium tuberculosis (strain ATCC 25618 / H37Rv)), sequence (P9WIL5 whole entry, looked up): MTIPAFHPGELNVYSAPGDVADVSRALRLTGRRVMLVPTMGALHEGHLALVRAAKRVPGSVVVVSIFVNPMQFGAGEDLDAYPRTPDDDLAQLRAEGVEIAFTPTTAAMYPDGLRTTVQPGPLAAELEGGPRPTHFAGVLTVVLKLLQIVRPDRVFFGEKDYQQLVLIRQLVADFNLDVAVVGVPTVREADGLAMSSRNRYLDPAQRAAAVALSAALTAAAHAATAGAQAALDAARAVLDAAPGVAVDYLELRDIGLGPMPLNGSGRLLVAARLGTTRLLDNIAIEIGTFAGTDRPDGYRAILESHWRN
Receptor tyrosine-protein kinase erbB-2 (Homo sapiens), sequence (P04626 whole entry, looked up): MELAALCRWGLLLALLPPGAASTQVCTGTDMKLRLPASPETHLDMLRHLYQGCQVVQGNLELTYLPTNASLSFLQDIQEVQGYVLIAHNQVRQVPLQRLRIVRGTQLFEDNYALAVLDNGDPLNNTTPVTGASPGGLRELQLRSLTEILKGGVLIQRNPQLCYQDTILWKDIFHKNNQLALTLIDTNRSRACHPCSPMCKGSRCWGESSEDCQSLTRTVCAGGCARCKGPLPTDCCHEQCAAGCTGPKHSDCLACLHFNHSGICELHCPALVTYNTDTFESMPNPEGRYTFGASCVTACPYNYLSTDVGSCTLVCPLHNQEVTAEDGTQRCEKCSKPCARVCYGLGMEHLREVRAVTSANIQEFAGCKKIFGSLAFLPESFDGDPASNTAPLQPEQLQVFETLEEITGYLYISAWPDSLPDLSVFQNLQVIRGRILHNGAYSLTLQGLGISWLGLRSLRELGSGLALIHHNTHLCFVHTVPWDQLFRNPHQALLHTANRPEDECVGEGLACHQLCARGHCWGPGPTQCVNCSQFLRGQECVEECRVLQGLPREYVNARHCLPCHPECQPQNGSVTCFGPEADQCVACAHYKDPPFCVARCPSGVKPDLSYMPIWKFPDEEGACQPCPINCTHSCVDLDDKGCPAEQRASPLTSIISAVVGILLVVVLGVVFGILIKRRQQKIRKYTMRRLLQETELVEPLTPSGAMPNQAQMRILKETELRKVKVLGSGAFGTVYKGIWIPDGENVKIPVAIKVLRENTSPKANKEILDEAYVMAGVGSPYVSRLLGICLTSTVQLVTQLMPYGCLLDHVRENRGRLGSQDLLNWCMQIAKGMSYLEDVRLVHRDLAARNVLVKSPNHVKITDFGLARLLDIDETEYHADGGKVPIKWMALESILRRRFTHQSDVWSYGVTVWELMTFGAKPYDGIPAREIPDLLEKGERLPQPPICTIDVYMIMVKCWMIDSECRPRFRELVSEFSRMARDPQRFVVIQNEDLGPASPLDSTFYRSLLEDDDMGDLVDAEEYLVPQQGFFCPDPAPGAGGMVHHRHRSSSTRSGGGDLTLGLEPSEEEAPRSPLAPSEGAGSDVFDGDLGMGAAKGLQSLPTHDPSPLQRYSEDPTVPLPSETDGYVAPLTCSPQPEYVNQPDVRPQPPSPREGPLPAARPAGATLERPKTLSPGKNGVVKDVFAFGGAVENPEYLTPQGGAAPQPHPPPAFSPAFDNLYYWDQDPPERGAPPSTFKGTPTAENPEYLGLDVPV

For `CC(=O)C1C(=O)NC23CCCCC2C1c1ccccc1O3` (stereo not given), the inhibition was 0% (inactive) in experiment [1], -3.87% (inactive) in experiment [8] and -0.16% (inactive) in experiment [9]. The viability is 88% in experiment [2]; 88% (inactive) in [4]; 109% (inactive) in [5]; 99.3% (inactive) in experiment [6]; 95% in [7] (setting [10]); 99.3% in experiment [7] (setting [11]). For the same compound, the Her2 level in experiment [3] is 91.5% (inactive). In [7] (H69AR cells + 2 uM doxorubicin), the differential viability (reversal) is 4.31% (inactive).

In the case of `COc1ccc(CCNC(=O)c2c(N)n(CCN3CCOCC3)c3nc4ccccc4nc23)cc1`, the figures for the inhibition in experiment [1], in experiment [8] and in [9] were 0% (inactive), 3.82% (inactive) and 1.82% (inactive), respectively. Also, the viability was 104% in [2]; 104% (inactive) in experiment [4]; 19.3% (active) in experiment [6]; 39.8% in experiment [7] (setting [10]); 19.3% in [7] (setting [11]). Besides, the Her2 level in experiment [3] was 87.5% (inactive). Also, the differential viability (reversal) in experiment [7] (H69AR cells + 2 uM doxorubicin) is -20.5% (inactive).

Take `O=C(Cn1c2c(c(-c3ccccc3Cl)cc1=O)CCC2)N1CCC2(CC1)OCCO2`: the inhibition in experiment [1] was 6% (inactive); in experiment [8] it was -1.18% (inactive); in [9] it was -6.61% (inactive). Besides, the viability in [2] is 102%; in experiment [4], 102% (inactive); in experiment [5] it was 108% (inactive); in experiment [6], 96.8% (inactive); in [7] (setting [10]), 112%; in experiment [7] (setting [11]), 96.8%. In experiment [3], the Her2 level is 115% (inactive). The differential viability (reversal) in experiment [7] (H69AR cells + 2 uM doxorubicin) is -15.4% (inactive).

Regarding `C=C1CC[C@@]2(O)[C@H]3Cc4ccc(O)c5c4[C@@]2(CCN3CC2CC2)[C@H]1O5`, the results for the inhibition in experiment [1], in experiment [8] and in experiment [9] were 0% (inactive), -1.43% (inactive) and 6.83% (inactive), respectively. In addition, the viability in experiment [4] was 101% (inactive); in [5], 95.2% (inactive); in [6] it was 110% (inactive); in experiment [7] (setting [10]) it was 95.5%; in experiment [7] (setting [11]), 110%. In addition, in experiment [7] (H69AR cells + 2 uM doxorubicin), the differential viability (reversal) is 14.7% (inactive).

Consider `CC(=NCc1ccc2c(c1)OCO2)c1c(O)n(C)c(=O)n(C)c1=O`, for which the inhibition was 6% (inactive) in experiment [1], -4.42% (inactive) in experiment [8] and -2% (inactive) in experiment [9]. Also, the viability was 94% in experiment [2]; 94% (inactive) in [4]; 92.8% (inactive) in experiment [5]; 98% (inactive) in [6]; 96.9% in experiment [7] (setting [10]); 98% in experiment [7] (setting [11]). Further, in [3], the Her2 level is 90% (inactive). Further, the differential viability (reversal) in experiment [7] (H69AR cells + 2 uM doxorubicin) was 1.15% (inactive).

In the case of `Cc1cnn(C2CCN(C)CC2)c1N`, the figures for the inhibition in experiment [1], in experiment [8] and in [9] were 0% (inactive), 0.14% (inactive) and -5.41% (inactive), respectively. Besides, the viability is 97% in experiment [2]; 97% (inactive) in [4]; 102% (inactive) in experiment [5]; 104% (inactive) in experiment [6]; 98.4% in experiment [7] (setting [10]); 104% in [7] (setting [11]). In experiment [3], the Her2 level was 96.5% (inactive). Also, in [7] (H69AR cells + 2 uM doxorubicin), the differential viability (reversal) is 5.52% (inactive).

Regarding `CC1=C(C(=O)N2CCC3(CC2)OCCO3)C2(CCC(C)CC2)OC1=O` (stereo not given), the figures for the inhibition in experiment [1], in experiment [8] and in experiment [9] were 0% (inactive), -0.77% (inactive) and 0.17% (inactive), respectively. In addition, the viability in experiment [2] is 92.5%; in [4], 92.5% (inactive); in [5], 101% (inactive); in experiment [6] it was 98.4% (inactive); in [7] (setting [10]), 103%; in experiment [7] (setting [11]), 98.4%. Further, in [3], the Her2 level was 102% (inactive). The differential viability (reversal) in [7] (H69AR cells + 2 uM doxorubicin) is -4.92% (inactive).

With `CC(C)CC12CN3CCN(CC(C3)/C1=N/O)C2`, the inhibition in experiment [1] is 0% (inactive); in [8], -5.54% (inactive); in experiment [9], -0.98% (inactive). Moreover, the viability in [2] is 107%; in experiment [4], 107% (inactive); in experiment [5], 108% (inactive); in [6], 96.4% (inactive); in experiment [7] (setting [10]), 87.8%; in [7] (setting [11]), 96.4%. Further, the Her2 level in experiment [3] is 101% (inactive). Also, in [7] (H69AR cells + 2 uM doxorubicin), the differential viability (reversal) is 8.57% (inactive).

As for `C#CCN(C)C(C)Cc1ccccc1` (stereo not given), the inhibition is 5% (inactive) in experiment [1], -0.26% (inactive) in experiment [8] and 2.33% (inactive) in experiment [9]. For the same compound, the viability was 115% (inactive) in [4]; 88.3% (inactive) in experiment [5]; 99.3% (inactive) in [6]; 104% in experiment [7] (setting [10]); 99.3% in [7] (setting [11]). Moreover, in [7] (H69AR cells + 2 uM doxorubicin), the differential viability (reversal) is -5.18% (inactive).

On to `CCOCC(=O)NC1CCSC1=O` (stereo not given), for which the inhibition in [1] was 0% (inactive); in experiment [8], -9.45% (inactive); in experiment [9], 5.16% (inactive). The viability in experiment [4] is 74% (inactive); in experiment [5], 99.4% (inactive); in experiment [6], 93.8% (inactive); in experiment [7] (setting [10]), 93.6%; in experiment [7] (setting [11]), 93.8%. Further, in [7] (H69AR cells + 2 uM doxorubicin), the differential viability (reversal) was 0.265% (inactive).

For the compound `COc1ccc(CN2CCN(C(=O)Cc3ccccc3)CC2)c(OC)c1`, the inhibition was 0% (inactive) in [1], -6.08% (inactive) in experiment [8] and 1.59% (inactive) in [9]. Besides, the viability is 93% in experiment [2]; 93% (inactive) in experiment [4]; 89.9% (inactive) in [5]; 97.3% (inactive) in experiment [6]; 87.4% in experiment [7] (setting [10]); 97.3% in [7] (setting [11]). For the same compound, the Her2 level in experiment [3] is 90% (inactive). The differential viability (reversal) in [7] (H69AR cells + 2 uM doxorubicin) was 9.87% (inactive).

Consider `CCOc1ccc(-n2c(O)c(C=NCCN(CC)CC)c(=O)[nH]c2=O)cc1`, for which the inhibition is 0% (inactive) in [1], 2.13% (inactive) in [8] and -8.06% (inactive) in experiment [9]. Moreover, the viability is 87% in [2]; 87% (inactive) in experiment [4]; 100% (inactive) in experiment [5]; 103% (inactive) in experiment [6]; 103% in experiment [7] (setting [10]); 103% in experiment [7] (setting [11]). In experiment [3], the Her2 level is 105% (inactive). For the same compound, the differential viability (reversal) in experiment [7] (H69AR cells + 2 uM doxorubicin) is -0.4% (inactive).

Consider `CC(CCc1ccccc1)NC(C)C(O)c1ccc(O)cc1` (stereo not given), for which the results for the inhibition in [1], in experiment [8] and in [9] were 4% (inactive), -0.26% (inactive) and -3% (inactive), respectively. Moreover, the viability in [4] was 87% (inactive); in experiment [5], 87.5% (inactive); in [6], 97.2% (inactive); in [7] (setting [10]), 95.5%; in [7] (setting [11]), 97.2%. For the same compound, the differential viability (reversal) in experiment [7] (H69AR cells + 2 uM doxorubicin) is 1.7% (inactive).

Regarding `O=C(c1ccc2nc3ccc(Cl)cc3c(=O)n2c1)N1CCC2(CC1)OCCO2`, the inhibition in experiment [1] is 12% (inactive); in experiment [8], -3.87% (inactive); in experiment [9] it was 1.94% (inactive). Further, the viability in experiment [2] is 97.5%; in [4], 97.5% (inactive); in [5], 98% (inactive); in experiment [6] it was 96.7% (inactive); in [7] (setting [10]) it was 95.4%; in experiment [7] (setting [11]) it was 96.7%. In experiment [3], the Her2 level is 91.5% (inactive). For the same compound, the differential viability (reversal) in experiment [7] (H69AR cells + 2 uM doxorubicin) is 1.37% (inactive).
